Measurements from ChEMBL document CHEMBL4130629 (J Med Chem, 2018).

Experiments:
MT2 = assay: Cytotoxicity against human MT2 cells assessed as decrease in cell viability after 3 days […]; type: functional; settings: MT2, 72 h
[1] = tested on: Human immunodeficiency virus 1; assay: Antiviral activity against ENV pseudotyped CCR5-tropic HIV1 […] infected in human HeLa67 cells after 3 days by luciferase reporter gene assay; type: functional, organism-based; settings: Human immunodeficiency virus 1, HeLa67, 72 h
How it was run: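 Single-cycle infection with env-deleted, luciferase-reporter HIV-1 pseudotyped with the JRFL (CCR5) envelope, supplied by transfection; viral titers normalized by luminescence without compound. HeLa 67 cells were infected in the presence of compounds given as 3-fold serial dilutions made from 30 mM DMSO stocks.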

[2] = Permeability in human Caco2 cells; type: ADME, cell-based; settings: Caco-2, read-out: permeability
[3] = Half life in human liver microsomes; type: ADME, microsome
[4] = Metabolic stability in rat liver microsomes assessed as parent compound remaining after 10 mins; type: ADME, microsome; settings: read-out: Stability
How it was run: (§1)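 Compound at 3 μM was incubated with human or rat liver microsomes, and the percentage of parent compound remaining was measured after 10 min.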

[5] = Metabolic stability in human liver microsomes assessed as parent compound remaining after 10 mins; type: ADME, microsome; settings: read-out: Stability; how it was run: as §1

SMILES | CC50 (MT2) [nM] | EC50 [1] [nM] | Papp [2] [×10⁻⁶ cm/s] | half-life [3] [min] | remaining at 10 min [4] [%] | remaining at 10 min [5] [%]
COc1cnc(-n2cc(C)cn2)c2[nH]cc(C(=O)C(=O)N3CCN(C(=O)c4ccccc4)CC3)c12 | 243000 |  |  |  |  | 
COc1cnc(-c2nccs2)c2[nH]cc(C(=O)C(=O)N3CCN(C(=O)c4ccccc4)CC3)c12 | > 150000 | 0.02 | < 1.5 | 17 |  | 
COc1cnc(-c2ccoc2)c2[nH]cc(C(=O)C(=O)N3CCN(C(=O)c4ccccc4)CC3)c12 | 146000 | 0.11 | 4.6 | 29 |  | 
COc1cnc(-c2cccs2)c2[nH]cc(C(=O)C(=O)N3CCN(C(=O)c4ccccc4)CC3)c12 | 36000 | 0.12 | 6.6 | 18 |  | 
COc1cnc(-c2ccncc2)c2[nH]cc(C(=O)C(=O)N3CCN(C(=O)c4ccccc4)CC3)c12 | 6000 | 0.33 |  |  |  | 
COc1cnc(-n2nccc2C)c2[nH]cc(C(=O)C(=O)N3CCN(C(=O)c4ccccc4)CC3)c12 | > 300000 | 1.43 | 21.6 |  | 100 | 94
COc1cnc(-c2ccco2)c2[nH]cc(C(=O)C(=O)N3CCN(C(=O)c4ccccc4)CC3)c12 | 281000 to 300000 | 0.02 | 8.6 | 19 |  | 
COc1cnc(-n2cncn2)c2[nH]cc(C(=O)C(=O)N3CCN(C(=O)c4ccccc4)[C@H](C)C3)c12 | > 300000 | 0.08 | 21.9 |  | 95 | 95
CCOc1ncc(-c2ncc(OC)c3c(C(=O)C(=O)N4CCN(C(=O)c5ccccc5)CC4)c[nH]c23)s1 | > 300000 | 0.1 |  | 17 |  | 
CNC(=O)c1ccn(-c2ncc(OC)c3c(C(=O)C(=O)N4CCN(C(=O)c5ccccc5)CC4)c[nH]c23)n1 | 166000 | 0.05 | < 1.5 |  | 81 | 87
COCc1ncn(-c2ncc(OC)c3c(C(=O)C(=O)N4CCN(C(=O)c5ccccc5)CC4)c[nH]c23)n1 | > 300000 | 0.09 | < 1.5 |  | 95 | 97
COc1cnc(-c2ccncn2)c2[nH]cc(C(=O)C(=O)N3CCN(C(=O)c4ccccc4)CC3)c12 | 285000 to 300000 | 0.11 | 37.8 | 15 |  | 
COc1cnc(-c2cn(C)c(=O)cn2)c2[nH]cc(C(=O)C(=O)N3CCN(C(=O)c4ccccc4)CC3)c12 | > 150000 | 0.26 |  |  |  | 
CNc1cnc(-c2ncc(OC)c3c(C(=O)C(=O)N4CCN(C(=O)c5ccccc5)CC4)c[nH]c23)cn1 | > 95000 | 0.02 |  | 21 |  | 
COc1cnc(-c2ccsc2)c2[nH]cc(C(=O)C(=O)N3CCN(C(=O)c4ccccc4)CC3)c12 | 43000 | 0.13 | 3.9 | 13 |  | 
COc1cnc(-n2cnc(C(=O)N(C)C)n2)c2[nH]cc(C(=O)C(=O)N3CCN(C(=O)c4ccccc4)CC3)c12 | > 300000 | 0.1 |  |  |  | 
COc1cnc(-c2cncs2)c2[nH]cc(C(=O)C(=O)N3CCN(C(=O)c4ccccc4)CC3)c12 | 297000 to 300000 | 0.03 | 1.5 | 19 |  | 
COc1cnc(-c2cnccn2)c2[nH]cc(C(=O)C(=O)N3CCN(C(=O)c4ccccn4)[C@@H](C)C3)c12 | 267000 to 300000 | 1.04 |  |  |  | 
COc1cnc(-n2ncnc2C)c2[nH]cc(C(=O)C(=O)N3CCN(C(=O)c4ccccc4)CC3)c12 | > 300000 | 4.07 | 9.6 |  | 95 | 99
COc1cnc(-c2ccnnc2)c2[nH]cc(C(=O)C(=O)N3CCN(C(=O)c4ccccc4)CC3)c12 | 14000 | 0.19 | < 1.5 | 48 |  | 
COc1cnc(-c2cnc(N)cn2)c2[nH]cc(C(=O)C(=O)N3CCN(C(=O)c4ccccc4)CC3)c12 | 20000 | 0.04 | 3.3 | 68 |  | 
COc1cnc(-c2ccccn2)c2[nH]cc(C(=O)C(=O)N3CCN(C(=O)c4ccccc4)CC3)c12 | 4000 | 0.13 | 13.4 | 15 |  | 
COc1cnc(-c2cccnn2)c2[nH]cc(C(=O)C(=O)N3CCN(C(=O)c4ccccc4)CC3)c12 | > 300000 | 0.17 | 2.4 | 29 |  | 
COc1cnc(-n2cc(F)cn2)c2[nH]cc(C(=O)C(=O)N3CCN(C(=O)c4ccccc4)CC3)c12 | 75000 | 0.03 | 19.5 |  | 83 | 77
COc1cnc(-n2cnc(C(=O)N3CCN(C)CC3)n2)c2[nH]cc(C(=O)C(=O)N3CCN(C(=O)c4ccccc4)CC3)c12 | > 150000 | 6.54 |  |  |  | 

SMILES | CC50 (MT2) [nM] | EC50 [1] [nM] | Papp [2] [×10⁻⁶ cm/s] | half-life [3] [min] | remaining at 10 min [4] [%] | remaining at 10 min [5] [%]
COc1cnc(-n2ccc(N)n2)c2[nH]cc(C(=O)C(=O)N3CCN(C(=O)c4ccccc4)[C@H](C)C3)c12 | > 300000 | 0.16 |  |  | 91 | 92
CCCS(=O)(=O)c1ncn(-c2ncc(OC)c3c(C(=O)C(=O)N4CCN(C(=O)c5ccccc5)CC4)c[nH]c23)n1 | 207000 | 0.78 |  |  |  | 
CCCSc1ncn(-c2ncc(OC)c3c(C(=O)C(=O)N4CCN(C(=O)c5ccccc5)CC4)c[nH]c23)n1 | 7000 | 0.015 |  |  |  | 
COc1cnc(-n2cnc(C)n2)c2[nH]cc(C(=O)C(=O)N3CCN(C(=O)c4ccccc4)[C@@H](C)C3)c12 | > 300000 | 0.52 |  |  | 95 | 
COc1cnc(-c2cncc(N)n2)c2[nH]cc(C(=O)C(=O)N3CCN(C(=O)c4ccccc4)CC3)c12 | 14000 | 0.06 | 1.5 to 2.2 | 21 |  | 
COc1cnc(-c2ncccn2)c2[nH]cc(C(=O)C(=O)N3CCN(C(=O)c4ccccc4)CC3)c12 | > 300000 | 1.28 | 10.6 | 32 |  | 
COc1cnc(-n2cnc(SC)n2)c2[nH]cc(C(=O)C(=O)N3CCN(C(=O)c4ccccc4)CC3)c12 | > 300000 | 0.03 | < 1.5 |  | 91 | 68
COc1cnc(-n2cnc(N3CCN(C)CC3)n2)c2[nH]cc(C(=O)C(=O)N3CCN(C(=O)c4ccccc4)CC3)c12 | > 300000 | 0.14 |  |  |  | 
COc1cnc(-n2ccc(-c3ccc(-c4nn[nH]n4)cc3)n2)c2[nH]cc(C(=O)C(=O)N3CCN(C(=O)c4ccccc4)CC3)c12 | > 300000 | 0.03 |  |  |  | 
COc1cnc(-c2cnccn2)c2[nH]cc(C(=O)C(=O)N3CCN(C(=O)c4ccccc4)CC3)c12 | 3460 | 0.04 | 17 | 19 |  | 
COc1cnc(-c2cnc(O)cn2)c2[nH]cc(C(=O)C(=O)N3CCN(C(=O)c4ccccc4)CC3)c12 | > 300000 | 0.04 | < 1.5 | > 100 |  | 
COc1cnc(-c2cscn2)c2[nH]cc(C(=O)C(=O)N3CCN(C(=O)c4ccccc4)CC3)c12 |  | 0.11 | 21.7 | 39 |  | 
CNC(=O)c1ncn(-c2ncc(OC)c3c(C(=O)C(=O)N4CCN(C(=O)c5ccccc5)CC4)c[nH]c23)n1 | > 300000 | 0.1 |  |  |  | 
COc1cccc(-c2ncc(OC)c3c(C(=O)C(=O)N4CCN(C(=O)c5ccccc5)CC4)c[nH]c23)n1 | 64000 | 0.91 |  | 8 |  | 
COc1cnc(-c2cnc(N)s2)c2[nH]cc(C(=O)C(=O)N3CCN(C(=O)c4ccccc4)CC3)c12 | > 250000 | 0.06 |  | 26 |  | 
COc1cnc(-c2cccc(C)n2)c2[nH]cc(C(=O)C(=O)N3CCN(C(=O)c4ccccc4)CC3)c12 | 30000 | 0.59 | 13.4 | 12 |  | 
COc1cnc(-c2cccnc2)c2[nH]cc(C(=O)C(=O)N3CCN(C(=O)c4ccccc4)CC3)c12 | 10000 | 0.09 | < 1.5 | 41 |  | 
COc1cnc(-n2nccc2N)c2[nH]cc(C(=O)C(=O)N3CCN(C(=O)c4ccccc4)[C@H](C)C3)c12 | > 300000 | 0.07 |  |  | 85 | 68
COc1cnc(-n2ccc(-c3cccc(-c4nn[nH]n4)c3)n2)c2[nH]cc(C(=O)C(=O)N3CCN(C(=O)c4ccccc4)CC3)c12 | 128000 | 0.02 |  |  |  | 
CCc1ncc(-c2ncc(OC)c3c(C(=O)C(=O)N4CCN(C(=O)c5ccccc5)CC4)c[nH]c23)s1 | 120000 | 0.03 | 14.1 | 7 |  | 
COc1cnc(-n2ccc(CN(C)C)n2)c2[nH]cc(C(=O)C(=O)N3CCN(C(=O)c4ccccc4)[C@H](C)C3)c12 | > 300000 | 19.8 |  |  |  | 
COc1ncn(-c2ncc(OC)c3c(C(=O)C(=O)N4CCN(C(=O)c5ccccc5)CC4)c[nH]c23)n1 | 285000 | 0.13 |  |  |  | 
COc1cnc(-c2ncco2)c2[nH]cc(C(=O)C(=O)N3CCN(C(=O)c4ccccc4)CC3)c12 | 15000 | 0.37 | 7.2 | 37 |  | 
COc1cnc(-c2cc[nH]n2)c2[nH]cc(C(=O)C(=O)N3CCN(C(=O)c4ccccc4)CC3)c12 | 3000 | 0.26 | < 1 | 47 |  | 
COc1cnc(-c2cccc(N)n2)c2[nH]cc(C(=O)C(=O)N3CCN(C(=O)c4ccccc4)CC3)c12 | 122000 | 0.09 | 6.6 | 13 |  | 
